Source: PubChem BioAssay (Johns Hopkins Ion Channel Center)
Compounds with a hit are over-represented: about 3.5% of the library has one in this group of screens.
RGS4 inh – human RGS4 inhibition | HEK293 M3R/RGS4 inducible, Fluo-4 calcium flux; hits give high values; triggered by carbachol at its EC20 | B-score at 10 µM | hit rate 0.45% among 310,000 | AID 463165;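 active = B-score, a plate-corrected calcium signal, over three deviations above library mean, with baseline fluorescence within five deviations of library mean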;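 also: RGS4 expression induced by doxycycline in cells with stable M3 receptor; B-score is computed from the integrated fluorescence ratio over baseline after carbachol; higher B-score means a larger calcium signal and so more RGS4 inhibition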
Target sequence (P49798 whole entry, looked up): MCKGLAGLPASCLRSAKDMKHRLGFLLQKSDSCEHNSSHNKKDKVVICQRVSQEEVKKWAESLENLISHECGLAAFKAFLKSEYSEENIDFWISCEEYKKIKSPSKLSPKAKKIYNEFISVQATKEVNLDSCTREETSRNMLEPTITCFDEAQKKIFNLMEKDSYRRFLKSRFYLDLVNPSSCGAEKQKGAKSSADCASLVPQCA
MrgX1 antagonist – blocks BAM8-22 activation of human MrgX1 receptor; AID 588676; Q96LB2; B-score at 10 µM; MRGX1-HEK293 calcium flux, Fluo-4, BAM8-22 antagonism; hits give low values; hit rate 1.3% among 310,000;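 active = calcium-response B-score plate-corrected more than 3 library SD below zero, starting fluorescence within 5 deviations, no agonist response on first addition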;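 also: peak minus trough fluorescence over baseline after final BAM8-22 challenge near maximal dose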
Target sequence (Q96LB2 whole entry, looked up): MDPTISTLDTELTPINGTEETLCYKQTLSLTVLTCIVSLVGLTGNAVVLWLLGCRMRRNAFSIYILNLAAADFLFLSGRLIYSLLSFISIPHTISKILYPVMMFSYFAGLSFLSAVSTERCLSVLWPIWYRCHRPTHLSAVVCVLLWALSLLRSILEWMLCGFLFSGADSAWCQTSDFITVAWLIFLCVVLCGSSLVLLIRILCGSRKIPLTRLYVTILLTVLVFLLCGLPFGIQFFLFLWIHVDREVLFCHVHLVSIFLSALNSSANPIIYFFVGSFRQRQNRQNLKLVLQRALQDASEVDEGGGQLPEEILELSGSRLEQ
MrgX1 ag – human MrgX1 receptor agonism, primary screen | Q96LB2 | MrgX1-HEK293 cells, Fluo-4 calcium fluorescence, agonist mode; hits give high values | B-score at 10 µM | hit rate 0.44% among 310,000 | AID 588627;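 active = calcium response B-score plate-corrected fluorescence ratio at least 3 library SD, with starting fluorescence B-score inside 5 SD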
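Material: HEK293 cells stably expressing human MrgX1 receptor | Quantity: 15,000 cells per well | Times: Cells plated overnight, dye loaded 0.5 h 37 °C, 0.5 h room temperature | Measured by: Kinetic Fluo-4 NW fluorescence of intracellular calcium | Control set: Positive and negative controls per plate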
MrgX1 PAM – allosterically activates human MrgX1 receptor signaling. Q96LB2. MrgX1-HEK293, Fluo-4 calcium flux, FDSS; hits give high values. B-score at 10 µM. hit rate 0.63% among 310,000. AID 588675;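 active = plate-corrected calcium response at least 3 library SD above typical, normal starting fluorescence, not activating the receptor alone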;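 also: compound read alongside a low EC10 to EC30 dose of BAM8-22 agonist; peak minus trough fluorescence over baseline measured at the second addition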
RGS4 pot – RGS4 potentiation or activation; HEK293 M3R/inducible RGS4, carbachol calcium flux Fluo4; hits give low values; B-score at 10 µM; hit rate 0.92% among 310,000; AID 463111;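 active = B-score of the integrated calcium signal more than 4 SD below the library mean, with starting fluorescence not abnormally high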;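 also: negative B-score means reduced calcium response which marks RGS4 activation or potentiation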
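test system = HEK293 cells with stable M3R and inducible RGS4 | schedule = recording 10 s baseline at 1 Hz, 100 s post-agonist | technique = Fluo4-AM (2 µM) calcium-flux fluorescence, kinetic read | measure = Agonist-evoked peak-minus-minimum fluorescence over baseline, integrated ratio, B score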
RGS4 inh valid – RGS4 inhibitor validation; calcium response, % at 10 µM; AID 492999; HEK293 M3R/RGS4, carbachol calcium Fluo-4 fluorescence; carbachol added at its EC20; 0 = buffer wells, 100 = carbachol control; shares compounds with RGS4 inh; hit rate 65% among 1,700;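 active = duplicate-averaged calcium response above the buffer-only control mean plus 5 SD of those controls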;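 also: integrated fluorescence ratio F max minus min over baseline F0; higher response in RGS4-induced cells means RGS4 inhibition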
M3R Ca ctr – counter-screen for RGS4 inhibitors: effect in non-induced cells | hit rate 20% among 1,900 | AID 493000 | activity (percent), % at 10 µM | HEK293 M3R non-induced, carbachol calcium Fluo-4; submaximal (EC20) carbachol stimulus; buffer wells 0%, carbachol control wells 100% | shares compounds with RGS4 inh; call rule not given here;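 also: RGS4 induction absent so cells express M3R without RGS4; higher means more calcium signal and flags a non-specific hit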
M3R basal Ca ctr – signal in non-induced cells without carbachol, RGS4 inhibitor counter-screen | shares compounds with RGS4 inh | HEK293 M3R/RGS4 non-induced, Fluo-4 calcium, no carbachol; normalised: buffer wells 0%, carbachol wells 100% | calcium response (agonist-mode artifact), % at 10 µM | hit rate 22% among 1,900;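 active = duplicate-averaged calcium rise in uninduced cells above buffer wells' mean plus 5 SD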
Numbers without * were called inactive; i = inactive; · = no result shown.

SMILES	RGS4 inh	MrgX1 antagonist	MrgX1 ag	MrgX1 PAM	RGS4 pot	RGS4 inh valid	M3R Ca ctr	M3R basal Ca ctr
CCCCC(=O)Nc1ccc(NC(=O)c2ccccc2[N+](=O)[O-])cc1OC	i	i	i	i	i	·	·	·
COC(=O)c1ccc(COc2ccccc2/C=C(\C#N)C(=O)Nc2ccccc2C)cc1	i	i	i	i	i	i	i	i
Oc1c(-c2cc(-c3ccco3)[nH]n2)ccc2ccccc12	12*	i	i	i	i	30%*	31%*	i
CC1=NN(c2ccccc2)C(=O)/C1=C/c1ccc(-c2ccc(C)c(C(=O)O)c2)o1	17*	i	i	i	i	74%*	i	i
O=C(O)C1CCC(CNS(=O)(=O)c2ccccc2)CC1 (stereo unspecified)	i	i	i	i	i	·	·	·
COc1cc(C2C(C#N)=C(N)Oc3c2c(-c2ccccc2)nn3-c2ccccc2)cc(OC)c1OC (stereo unspecified)	i	i	i	i	i	·	i	i
CC(CC(=O)NNC(=O)c1cccc(Cl)c1)c1ccccc1 (stereo unspecified)	i	i	i	i	i	·	·	·
O=C(Cc1ccccc1)Oc1coc(CSc2ncccn2)cc1=O	i	i	i	i	i	·	·	·
CSc1nc(-c2ccccc2)nn1C(=O)c1ccco1	i	i	i	i	i	i	i	i
Cc1cccc(NC(=O)CS(=O)CC(=O)Nc2cnc3ccccc3c2)c1C (stereo unspecified)	i	i	i	i	i	·	·	·
Cc1cc(N(CCO)CCO)ccc1N=Nc1cc(F)ccc1F	7.3*	i	i	i	i	18%*	41%*	i
COC(=O)c1ccc(NC(=O)CNS(=O)(=O)c2cccs2)cc1	i	i	i	i	i	·	·	·
N#C/C(=C\c1cccs1)C(=O)c1ccccc1Cl	18*	i	i	i	i	56%*	i	8.5%*
Cc1ccc(C(CCN(Cc2ccccc2)C(=O)c2ccco2)c2ccco2)cc1 (stereo unspecified)	i	i	i	i	i	·	·	·
Cc1ccc(C)c(S(=O)(=O)N2CCCC2CNC(=O)C(=O)NC2CCCC2)c1 (stereo unspecified)	i	i	i	i	i	·	·	·
CC(C)c1ccc(NS(=O)(=O)c2ccc(N3C(=O)CCC3=O)cc2)cc1	i	i	i	i	i	·	·	·
O=C(NC1CCCC1)c1nc2c(nnn2Cc2ccccc2Cl)c(=O)[nH]1	i	i	i	i	i	·	·	·
N#CC1=C2N=C(N)c3ccccc3N2C2=C(C(=O)CCC2)C1c1cccc(Cl)c1 (stereo unspecified)	i	i	i	i	i	·	38%*	28%*
Cc1nc2c(C(=O)NCCC3=CCCCC3)c[nH]n2c(=O)c1Cl	17*	i	i	i	i	52%*	52%*	i
Cn1cc(Cl)c(C(=O)NNC(=S)NC2CCCCC2)n1	15*	i	i	i	i	39%*	50%*	i
Cc1ccc(/C=N/N2CCN(Cc3ccccc3)CC2)cc1	i	i	i	i	i	·	·	·
Cc1c(NC(=O)C(C)OC(=O)CCC2CCCC2)c(=O)n(-c2ccccc2)n1C (stereo unspecified)	i	i	i	i	i	·	·	·
CCn1ccnc1CN1CCN(CC(C)C)C(CCO)C1 (stereo unspecified)	i	i	i	i	i	·	·	·
CNc1nc(N)c([N+](=O)[O-])c(Nc2cccc(Cl)c2)n1	15*	i	i	i	i	10%*	34%*	10%*
Cc1cc(C)nc(S/C=C/C(=O)c2ccccc2F)n1	5.8*	i	i	i	i	5.0%*	i	i
SMILES	RGS4 inh	MrgX1 antagonist	MrgX1 ag	MrgX1 PAM	RGS4 pot	RGS4 inh valid	M3R Ca ctr	M3R basal Ca ctr
Cc1nc2c(=O)n(C)c(=O)n(C)c2nc1Cl	12*	i	i	i	i	36%*	i	i
Cc1ccc(NC(=O)CSc2nnc(C)n2CC2CCCO2)cc1 (stereo unspecified)	i	i	i	i	i	·	·	·
CN(C)CCCN(C(=O)c1ccc(S(=O)(=O)N2CCc3ccccc3C2)cc1)c1nc2ccc(F)cc2s1	i	i	i	i	i	·	·	·
COC(=O)CSc1[nH]c2ccccc2c1[N+](=O)[O-]	16*	i	i	i	i	44%*	i	i
Cc1ccc(C)c(NC(=O)CS(=O)(=O)c2cccc3nsnc23)c1	i	i	i	i	i	·	·	·
Cc1[nH]n(-c2ncc(-c3ccc(Cl)cc3)s2)c(=O)c1C(c1ccc(Cl)cc1)C(C#N)C#N (stereo unspecified)	18*	i	i	i	i	30%*	i	48%*
O=C(O)c1ccc(Cn2cc(/C=C\[N+](=O)[O-])c3ccccc32)o1	i	i	i	i	i	i	i	i
Cc1ccc(S(=O)(=O)/N=C2/NC(=O)/C(=C/c3ccncc3)S2)cc1	4.9*	i	i	i	i	16%*	i	i
CCOC(=O)c1sc(=S)n(-c2ccccc2)c1N(C(C)=O)C(C)=O	4.9*	i	i	i	i	i	i	i
CN1C(=O)S/C(=C\c2ccccc2OCc2ccc(C(=O)O)cc2)C1=O	6.2*	i	i	i	i	14%*	i	i
O=[N+]([O-])/C=C/c1cn(Cc2ccc(Cl)cc2)c2ccccc12	8.6*	i	i	i	i	24%*	i	76%*
CCc1ccc(S(=O)(=O)/N=C2\C=CC(=O)c3ccccc32)cc1	i	i	i	i	i	·	·	·
